Screening results from PubChem BioAssay.
The list is not random: actives were taken first. Their share in the collection is about 3.1%.
Myeloid diff 2: myeloid differentiation induction | ER-HoxA9 myeloid progenitors, lysozyme-GFP differentiation, flow cytometry | calls only at 10 µM | 360,000 tested, 1% active | AID 624256;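 active means normalized GFP-positive differentiation at or above the plate's own cutoff, the solvent-only control mean plus 3 SD; inconclusive means no clear call, values can overlap the other calls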;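 further: cells exposed to compound for four days before flow analysis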
Fh CTSL1 inh: blocks F. hepatica cathepsin L1 in PFM18AAP counter-screen. recombinant F. hepatica cathepsin L1, Z-Leu-Arg-MCA fluorescence. inhibition, % at 5.96 µM. 300,000 tested, 0.49% active. AID 1906;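 active means inhibition above the mean of all tested compounds plus 3 SD, set per screening campaign, cut at about 17% in these data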;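 further: 0% = plate median of test compound wells and 100% = 1 µM Z-Phe-Ala-diazomethylketone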
NadD block: NadD (S. aureus) enzyme inhibition; purified NadD enzyme, colorimetric absorbance read-out; inhibition, % at 20 µM; 360,000 tested, 0.78% active; AID 602399; in the data active means inhibition above about 26%
PP1 counter: blocks human PP1-alpha phosphatase, a PP5 counter-screen; P62136; purified PP1alpha, OMFP fluorescence; inhibition, % at 6.7 µM; 320,000 tested, 0.9% active; AID 2235;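 active means inhibition above the mean inhibition of all tested compounds plus 3 SD, computed separately for each screening campaign, cut at about 15% in these data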
Target sequence (P62136 whole entry, looked up): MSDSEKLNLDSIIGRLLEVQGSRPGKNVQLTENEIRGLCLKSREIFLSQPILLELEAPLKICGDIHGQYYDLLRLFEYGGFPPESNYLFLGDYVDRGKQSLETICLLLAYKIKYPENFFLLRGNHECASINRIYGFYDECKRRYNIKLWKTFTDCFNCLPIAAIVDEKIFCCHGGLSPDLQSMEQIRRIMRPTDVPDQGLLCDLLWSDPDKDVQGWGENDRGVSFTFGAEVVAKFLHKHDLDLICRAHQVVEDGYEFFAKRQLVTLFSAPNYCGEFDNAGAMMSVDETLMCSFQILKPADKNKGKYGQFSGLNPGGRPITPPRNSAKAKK
PP5 primary: PP5 (human) phosphatase inhibition; inhibition, % at 6.7 µM; AID 1987; P53041; 320,000 tested, 0.18% active; purified PP5c, OMFP substrate fluorescence;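 active means inhibition above the campaign's mean inhibition across all tested compounds plus 3 SD, cut at about 9.5% in these data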;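 further: 0% = DMSO only and 100% = 100 µM cantharidin control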
core dimer inh: blocks dimerization of HCV core protein | TR-FRET GST/Flag-core106 dimerization, 1536-well | 300,000 tested, 0.33% active | inhibition, % at 5 µM | AID 1899;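 active means inhibition above the mean of all tested compounds plus 3 SD, set per screening campaign, cut at about 45% in these data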
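Assay system: GST-tagged and Flag-tagged HCV core protein residues 1-106 / Times: compound-protein-antibody incubation 4 h at 22.5 °C / Signal: time-resolved FRET, ex 340 nm, em 617 and 671 nm / Evaluation: % inhibition based on acceptor/donor emission ratio / Benchmarks: wells lacking GST-core106 and wells with excess unlabelled core106 / Repeats: singlicate, one well per compound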
NadD conf: NadD (S. aureus) inhibition, single concentration confirmation; shares compounds with NadD block; purified S. aureus NadD, colorimetric enzyme assay; inhibition, % at 20 µM; 2,000 tested, 13% active; AID 624309; in the data active means inhibition mostly above about 42%, no sharp cut-off; inactive means mostly below about 42%
Starred values were filed as active, the others as inactive; i = inactive; ? = inconclusive; . = not tested or not shown; + = active, no number.

SMILES	Myeloid diff 2	Fh CTSL1 inh	NadD block	PP1 counter	PP5 primary	core dimer inh	NadD conf
CCC(C)c1ccc(C2C3=C(Nc4nc(N)[nH]c(=O)c42)c2ccccc2C3=O)cc1 (stereo not drawn)	i	-1.8	37.1*	9.5	0.8	11.5	11.1
COc1ccc(-c2cc(CNc3nc(NC(C)C)nc4cc(-c5ccccc5)sc34)on2)cc1	?	.	34.3*	.	.	.	21.3
CCN(CC)S(=O)(=O)c1ccc(N/N=C/c2cc(OC)c(OC)cc2OC)nc1	i	2.3	1.8	-1.3	-1.5	-2.1	.
COC(=O)C1=C(C)OC(N)=C(C#N)C1c1cccnc1 (stereo not drawn)	i	-1.6	-0.9	6.9	1.0	-2.8	.
O=C(COC(=O)c1c(Cl)ccc(Cl)c1Cl)NCC1CCCO1 (stereo not drawn)	i	.	4.3	.	.	.	.
CCN1CCN(CCCNC(=O)CCC(=O)N2CCOc3ccc(Cl)cc32)CC1	i	-3.3	8.7	-2.8	1.0	12.5	.
CC(C)(C)OC(=O)NCc1ccc(NC(=O)c2nc[nH]c2C(=O)N[C@@H](Cc2ccccc2)C(=O)OC(C)(C)C)cc1	i	4.8	30.4*	5.4	7.1	10.9	-1.7
Cc1ccc(N2C(=O)CC(N(CCc3ccccc3)C(=S)Nc3ccc(N(C)C)cc3)C2=O)cc1 (stereo not drawn)	i	0.6	37.4*	-2.0	1.7	9.4	35.3*
CCOC(=O)C(=O)N(C)c1c(CC)nc2c(OCc3ccccc3C)cccn12	i	.	5.1	.	.	.	.
Cc1csc(NC(=O)CSC2=NS(=O)(=O)c3cc(F)ccc3N2)n1	i	-6.0	3.9	2.9	-1.2	-4.3	.
COc1cc2c(cc1NC(=O)CN1CCN(S(=O)(=O)c3ccc(C)cc3)CC1)oc1ccccc12	i	-2.1	32.8*	-1.6	4.0	9.3	8.5
O=c1[nH]c(C2CCCN(S(=O)(=O)c3ccccc3Cl)C2)nc2c1nnn2Cc1ccc2c(c1)OCCO2 (stereo not drawn)	i	-0.5	37.4*	16.4*	2.0	14.4	35.1
O=C(CSc1nc2nc3c(cc2c(=O)n1-c1ccccc1)CCCC3)Nc1cccc2ccccc12	i	-0.5	41.0*	14.8	3.1	-13.8	18.9
O=c1c2ccccc2nc(/C=C/c2c[nH]c3ccccc23)n1-c1ccc([N+](=O)[O-])cc1	i	1.9	40.5*	-3.3	0.9	19.8	-0.6
CC(C)C[C@@H](CN1CCC[C@@H]1CN1C(=S)NC[C@@H]1Cc1ccccc1)N1C[C@H](Cc2ccc(O)cc2)N(CCc2ccccc2)C1=S	i	.	19.3	.	.	.	.
Cc1ccc(Cn2c(/C=C/c3ccco3)nc3ccccc32)cc1	i	-0.1	31.7*	0.2	0.2	8.8	41.0
CCC(C)n1c(=O)c(C(=O)Nc2ccccc2S(N)(=O)=O)c(O)c2ccccc21 (stereo not drawn)	i	2.4	33.4*	10.1	-0.2	18.0	64.1*
CC(=O)c1cccc(NC(=O)CSC(=O)c2ccccc2)c1	i	4.4	0.9	-1.8	1.0	6.6	.
Clc1ccc(-c2n[nH]c3c2Cc2ccccc2-3)cc1Cl	.	-7.7	.	-3.2	1.9	-3.3	.
Cc1nc(NC(=O)c2ccco2)sc1-c1csc(Nc2ccc(Cl)cc2)n1	i	7.3	35.9*	-9.3	2.6	12.2	35.7
O=C(COc1cccc2ccccc12)N/N=C/c1ccc(Sc2nc3ccccc3s2)o1	i	0.0	35.9*	10.3	3.0	27.5	27.1
CCOc1ccc(C2C(C#N)=C(N)N(c3sc4c(c3C#N)CCCC4)C3=C2C(=O)CCC3)cc1 (stereo not drawn)	i	0.3	55.5*	14.3	4.8	55.3*	12.9
Cc1ccc2nc(-c3ccccc3O)c(Nc3ccc4c(c3)OCCO4)n2c1	i	-0.4	23.8	-1.7	1.2	9.7	.
CC(=O)c1ccc(N2CCN(C(=O)c3ccc(Cl)c(NC4=NC5CS(=O)(=O)CC5S4)c3)CC2)cc1 (stereo not drawn)	i	3.6	-5.5	0.5	1.7	3.9	.
Cc1nn(Cc2c(Cl)cccc2Cl)c(C)c1NC(=O)c1cnn2c(C(F)F)cc(-c3ccccc3)nc12	i	-0.1	43.1*	-1.1	1.8	22.9	1.0
SMILES	Myeloid diff 2	Fh CTSL1 inh	NadD block	PP1 counter	PP5 primary	core dimer inh	NadD conf
O=c1/c(=C\c2ccc(O)cc2)sc2n1C(c1ccccc1)C(c1ccccc1)=NN=2 (stereo not drawn)	+	0.5	39.1*	-0.8	1.5	35.2	56.8*
Cc1csc(=O)n1CC(=O)Nc1nc2ccccc2s1	i	.	-6.8	-11.4	0.8	.	.
Cc1ccc(S(=O)(=O)N2CCN(C(=O)COC(=O)c3cncc(Br)c3)CC2)c(C)c1	i	.	0.5	.	.	.	.
CCCn1c(=N)c(S(=O)(=O)c2ccc(F)cc2)cc2c(=O)n3ccccc3nc21	i	-1.9	4.7	0.5	-2.3	5.1	.
N#C/C(=C\c1cccnc1)c1ccccc1[N+](=O)[O-]	i	-4.7	-2.8	1.8	3.3	-2.1	.
COC(=O)c1c(NC(=O)c2ccc(C)c(S(=O)(=O)Nc3ccccc3C)c2)sc2c1CCCC2	i	6.0	21.8*	-0.6	0.2	0.1	-7.2
CC(C)C[C@@H](CN1CCCC1CN1C(=S)NC[C@@H]1Cc1ccccc1)N1C[C@H](Cc2ccc(O)cc2)N(CCc2ccccc2)C1=S (stereo partly drawn)	i	.	45.2*	.	.	.	12.5
Nc1c(C(=O)Nc2ccc(S(=O)(=O)N3CCCC3)cc2)sc2nc3cc4c(cc3cc12)CCC4	+	3.8	31.9*	-1.6	0.9	29.0	0.4
COc1ccc(OC)c(S(=O)(=O)N2CCN(CC(O)COc3ccccc3)CC2)c1 (stereo not drawn)	i	-3.5	-5.1	7.6	3.0	0.1	.
CC(C)Cn1c(N)c(C(=O)COC(=O)c2cc(-c3ccco3)nc3ccccc23)c(=O)n(C)c1=O	+	4.2	53.3*	9.9	5.6	53.5*	19.9
Cc1ccc(S(=O)(=O)Nc2ccc(Nc3nccn4c(-c5ccc6ccccc6c5)cnc34)cc2)cc1	i	.	41.0*	.	.	.	52.7*
Cc1ccc(S(=O)(=O)N2C[C@@H]3[C@H]4CC[C@H](C4)[C@@H]3[C@@H](C)[C@@H]2C2CCCCC2=O)cc1 (stereo partly drawn)	i	.	-9.7	.	.	.	.
O=C(Nc1ccc2c(c1)OCO2)C1Cc2ccccc2CN1S(=O)(=O)c1cccs1 (stereo not drawn)	i	1.1	31.0*	0.2	-1.9	38.5	-1.5
O=C(Nc1ccccc1)c1nc[nH]c1C(=O)NCCCCCCNC(=O)c1[nH]cnc1C(=O)Nc1ccccc1	i	.	31.8*	.	.	.	-1.1
CC1(C(=O)NCc2ccccc2)CN(S(C)(=O)=O)CC(=O)N1C1CCN(Cc2ccccc2)CC1 (stereo not drawn)	i	.	.	.	.	.	.
COC(=O)N(C)C[C@H]1OCc2cnnn2CCCC(=O)N([C@@H](C)CO)C[C@H]1C	i	.	-5.6	.	.	.	.
